# Laboratory results published in ChEMBL document CHEMBL3098084, “Synthesis and preliminary evaluation of a new fluorine-18 labelled triazine derivative for PET imaging of cannabinoid CB2 receptor” (Bioorg Med Chem Lett, 2014).
# Experiments:
# [1] = Drug uptake in cerebellum of baboon neuroinflammation model at 110 +/- 34 MBq, iv after 20 mins by PET imaging analysis; assay type: ADME, organism-based; settings: papio anubis, in vivo
# How it was run: (§1)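 Baboons (Papio anubis) received [¹⁸F]-d₂-3 (110 34 MBq) iv. PET images were acquired over 180 min on a Siemens Biograph mCT camera with arterial blood sampling. Regional time-activity curves (frontal, occipital, temporal and parietal cortex, cerebellum) were expressed as SUV, and whole-brain uptake as percent injected dose. Where used, LPS (0.05 or 0.1 mg/kg) was given iv 4 h before the radiotracer.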
# [2] = Drug uptake in perietal cotrex of baboon neuroinflammation model at 110 +/- 34 MBq, iv after 20 mins by PET imaging analysis; assay type: ADME, organism-based, Parietal cortex; settings: papio anubis, in vivo; how it was run: as §1
# [3] = Drug uptake in temporal cotrex of baboon neuroinflammation model at 110 +/- 34 MBq, iv after 20 mins by PET imaging analysis; assay type: ADME, organism-based, Temporal cortex; settings: papio anubis, in vivo; how it was run: as §1
# [4] = Drug uptake in occipital cotrex of baboon neuroinflammation model at 110 +/- 34 MBq, iv after 20 mins by PET imaging analysis; assay type: ADME, organism-based, Occipital cortex; settings: papio anubis, in vivo; how it was run: as §1
# [5] = Drug uptake in frontal cortex of baboon neuroinflammation model at 110 +/- 34 MBq, iv after 20 mins by PET imaging analysis; assay type: ADME, organism-based; settings: papio anubis, in vivo; how it was run: as §1
# Brain = assay: Drug uptake in whole brain of baboon neuroinflammation model at 110 +/- 34 MBq, iv after 20 mins by PET imaging analysis; assay type: ADME, organism-based; settings: papio anubis, in vivo; how it was run: as §1
# [6] = Drug metabolism in baboon neuroinflammation model plasma assessed as compound remaining at 110 +/- 34 MBq, iv administered 180 mins post LPS-challenge by HPLC analysis; assay type: ADME, organism-based; settings: papio anubis, read-out: Stability
# How it was run: (§2)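 Radiotracer [¹⁸F]-d₂-3 (110 34 MBq) was given iv to rhesus macaque or baboon, with arterial blood sampled over 180 min. Parent fraction in plasma was determined by reverse-phase HPLC in a subset of samples. Where used, LPS (0.05 or 0.1 mg/kg) was given iv 4 h before the radiotracer.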
# [7] = Drug metabolism in baboon neuroinflammation model plasma assessed as compound remaining at 110 +/- 34 MBq, iv after 180 mins by HPLC analysis; assay type: ADME, organism-based; settings: papio anubis, read-out: Stability; how it was run: as §2
# [8] = Drug metabolism in rhesus monkey plasma assessed as compound remaining at 110 +/- 34 MBq, iv after 180 mins by HPLC analysis; assay type: ADME, organism-based, Macaca mulatta; settings: read-out: Stability; how it was run: as §2
# [9] = Apparent terminal half life in CD-1 mouse at 3 mg/kg, iv; assay type: ADME, organism-based; design: dose 3 mg/kg, route intravenous; settings: in vivo, read-out: betat1/2(app) (converted)
# How it was run: (§3)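 Male CD1 mice got a single intravenous dose of 3 mg/kg. Drug levels were measured in plasma and brain. The first sampling time was 5 min post-dose. Apparent terminal half-life and brain/plasma AUC(0-inf) were derived from the concentration-time profiles.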
# [10] = Cmax in brain of CD-1 mouse at 3 mg/kg, iv after 5 mins; assay type: ADME, organism-based; design: dose 3 mg/kg, route intravenous; how it was run: as §3
# Cannabinoid receptor 2 [11] = target: T1, Cannabinoid receptor 2 (Homo sapiens, UniProt P34972); assay: Agonist activity at human CB2 receptor expressed in CHO CRE-luc cells; assay type: functional, cell-based
# T1 sequence (P34972 whole entry): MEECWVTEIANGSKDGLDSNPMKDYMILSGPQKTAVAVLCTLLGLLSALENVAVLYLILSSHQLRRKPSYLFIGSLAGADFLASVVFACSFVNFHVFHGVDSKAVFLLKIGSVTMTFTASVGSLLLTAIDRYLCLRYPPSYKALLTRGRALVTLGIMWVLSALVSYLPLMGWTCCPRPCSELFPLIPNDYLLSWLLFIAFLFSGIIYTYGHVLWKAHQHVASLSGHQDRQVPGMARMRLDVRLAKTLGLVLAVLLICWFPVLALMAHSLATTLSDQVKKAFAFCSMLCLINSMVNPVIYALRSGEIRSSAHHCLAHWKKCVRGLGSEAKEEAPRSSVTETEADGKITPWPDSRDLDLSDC
# Cannabinoid receptor 2 [12] = target: T1, Cannabinoid receptor 2; assay: Binding affinity to human CB2 receptor expressed in CHO cells; assay type: cell-based
# Cannabinoid receptor 1 = Cannabinoid receptor 1 (Homo sapiens, UniProt P21554); assay: Binding affinity to human CB1 receptor
# Sequence of Cannabinoid receptor 1 (P21554 whole entry): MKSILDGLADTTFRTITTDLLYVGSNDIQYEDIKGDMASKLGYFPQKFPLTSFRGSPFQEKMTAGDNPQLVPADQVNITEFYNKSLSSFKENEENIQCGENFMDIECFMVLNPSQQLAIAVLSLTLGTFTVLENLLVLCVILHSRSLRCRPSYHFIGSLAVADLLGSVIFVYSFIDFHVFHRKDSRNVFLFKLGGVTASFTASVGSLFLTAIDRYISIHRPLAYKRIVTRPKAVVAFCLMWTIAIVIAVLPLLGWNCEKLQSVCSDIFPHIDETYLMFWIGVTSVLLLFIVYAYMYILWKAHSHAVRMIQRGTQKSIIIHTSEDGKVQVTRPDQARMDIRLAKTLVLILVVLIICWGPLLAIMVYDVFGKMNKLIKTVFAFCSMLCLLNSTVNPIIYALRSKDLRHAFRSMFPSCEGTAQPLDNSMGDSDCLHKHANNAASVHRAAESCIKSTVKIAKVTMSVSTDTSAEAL
# Cannabinoid receptor 2 [13] = target: T1, Cannabinoid receptor 2; assay: Binding affinity to human CB2 receptor
smiles,measurement,setting,value
[2H]C([2H])([18F])Oc1nc(NCCc2ccc(F)cc2)nc(-c2ccc(Cl)c(C(C)(C)O)c2)n1,SUV,[1],0.7 g/mL
same,SUV,[2],0.7 g/mL
same,SUV,[3],0.7 g/mL
same,SUV,[4],0.7 g/mL
same,SUV,[5],0.7 g/mL
same,Drug uptake,Brain,0.5 %ID
same,remaining at 3 h,[6],15%
same,remaining at 3 h,[7],35%
same,remaining at 3 h,[8],35%
CC(C)(O)c1cc(-c2nc(NCCc3ccc(F)cc3)nc(OCF)n2)ccc1Cl,half-life,[9],57.6 min
same,Cmax,[10],2300 ng/g
same,EC50,Cannabinoid receptor 2 [11],0.78 nM
same,IC50,Cannabinoid receptor 2 [12],1.4 nM
COc1nc(NCCc2ccc(F)cc2)nc(-c2ccc(Cl)c(C(C)(C)O)c2)n1,IC50,Cannabinoid receptor 1,300 nM
same,IC50,Cannabinoid receptor 2 [13],0.58 nM
